Assay outcomes as filed in PubChem.
An excerpt weighted towards active compounds, which were near 1.9% of everything screened.
697 NFkB inh – lowers PMA/ionomycin-induced NF-kB signal in 697 B cells | 697 B-cell NF-kB luciferase reporter, 16 h | inhibition, % at 4 µM | 330,000 compounds, 0.33% hits; in the data active means inhibition above about 35%
Jurkat NFkB inh – lowers PMA/ionomycin-induced NF-kB signal in Jurkat cells; 330,000 compounds, 0.53% hits; AID 435003; inhibition, % at 4 µM; PMA/ionomycin-induced NF-kB luciferase reporter, luminescence; in the data active means inhibition above about 50%
aSyn 5UTR inh – MLPCN primary screen, SNCA 5' untranslated region; alpha-synuclein 5'UTR reporter, inhibitor activity; AID 1813; inhibition, % (tested at 7.5 µM); 300,000 compounds, 0.82% hits; in the data active means inhibition above about 60%; inconclusive means no clear call, values can overlap the other calls;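 further: H4 neuroglioblastoma cells stably carrying SNCA 5'UTR luciferase fusion; 0% = DMSO wells and 100% = positive control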
APP transl inh – APP translation inhibition | SH-SY5Y APP 5'UTR-luciferase reporter, luminescence | AID 1285 | 190,000 compounds, 0.82% hits | inhibition, % at 2 µM;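 active means inhibition above a set limit, derived from the sample mean plus 3 SD, cut at about 45% in these data; inconclusive means one replicate passes the limit while the other fails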
Lipid droplet – hepatic lipid droplet formation modulation; AML12 mouse hepatocytes, oleate lipid droplets, BODIPY imaging; inhibition, % at 6.5 µM; 240,000 compounds, 0.4% hits;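 active means lipid droplet intensity inhibited by at least 50%, with more than 500 cells counted; inconclusive means wells with under 300 cells, treated as cytotoxic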
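Assay system: AML12 hepatocytes (mouse); Probe or stimulus: oleic acid at 100 µM to induce lipid droplet formation; Dosing: compound at 6.5 µM only; Schedule: compound with oleate, overnight; Detection: fluorescence imaging, 20x objective, two fields per well; Measure: % inhibition of lipid droplet signal.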
H9c2 TAG inh – inhibitors of triacylglycerol accumulation | AID 651582 | 230,000 compounds, 0.66% hits | H9c2 cells, Nile Red lipid (TAG) fluorescence; cells loaded with 200 µM oleic acid | inhibition, % at 12.5 µM;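 active means pattern-corrected inhibition of lipid staining of at least 50% with the nuclear-stain viability signal not falling by more than 50%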;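 further: 0% = DMSO wells and 100% = triacsin C control wells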
Jurkat NFkB conf – lowers PMA/ionomycin-induced NF-kB signal in Jurkat cells; shares compounds with Jurkat NFkB inh; Jurkat NF-kB luciferase, 16 h; 2,700 compounds, 27% hits; inhibition, % at 4 µM; AID 435020;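 active means inhibition reaching about 45% at 4 µM in either replicate, limit read from the data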;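 further: plate controls were PMA/ionomycin stimulated DMSO wells for no effect and unstimulated DMSO wells for full effect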
Starred values were filed as active, the others as inactive; u = inconclusive; x = no result given.

SMILES | 697 NFkB inh | Jurkat NFkB inh | aSyn 5UTR inh | APP transl inh | Lipid droplet | H9c2 TAG inh | Jurkat NFkB conf
COc1cc(/C=C2\SC(=Nc3ccc(O)cc3)NC2=O)cc(OC)c1OC | 2.2 | 58.7* | -9.4 | x | 6.2 | x | 0.7
CCOC(=O)C1CCCN(C/C=C/c2ccccc2)C1 (stereo unspecified) | 8.1 | -9.6 | -5.8 | x | -2.2 | x | x
Cn1cccc1C(=O)C(=O)Nc1ccc(Cl)cc1 | -161.7 | -112.4 | -119.4 | -186.1 | x | 10.2 | x
CCOC(=O)CN(C(=O)CSc1nnc2c(n1)[nH]c1ccc(F)cc12)c1ccccc1 | 15.2 | -7.7 | 6.4 | 14.4 | x | -1.1 | x
O=C1c2ccccc2-c2nnc(-c3ccccc3)cc21 | -95.7 | -41.1 | 37.2 | -24.0 | x | 2.9 | x
Cc1onc(-c2ccccc2Cl)c1C(=O)N1CCN(c2ccccc2)CC1 | 6.1 | -1.7 | 5.3 | -5.4 | 5.1 | x | x
Clc1ccc(-c2nnc(-c3ccccc3)o2)c(Cl)c1 | -241.5 | -162.6 | 18.8 | -119.4 | x | x | -75.2
O=C(c1cc(-c2ccc(Cl)cc2Cl)on1)N1CCCCCC1 | -179.7 | -161.8 | -71.5 | x | 7.9 | x | -132.2
CCCCSC1=C(C#N)C(c2ccccc2C)C(C(=O)OCC)C(=O)N1 (stereo unspecified) | -15.2 | -1.7 | 17.1 | -17.4 | x | x | x
Cc1ccc(S(=O)(=O)N2CCN(C(=O)c3ccccc3Cc3ccccc3)CC2)c(C)c1 | 19.9 | 7.2 | 17.6 | x | -1.6 | -23.6 | x
Cc1ccc(NC2CCCN(C(=O)c3ccc(C)c(N4CCNC4=O)c3)C2)cc1C (stereo unspecified) | 5.4 | 9.9 | -11.6 | x | -11.1 | 7.1 | x
Cc1ccc(C2=NN(CC(=O)NCCC(C)C)C(=O)CC2)cc1 | 9.1 | 11.6 | 12.6 | x | 8.3 | x | x
O=C(N/N=C/c1ccc(Cl)cc1Cl)c1ccncc1 | -31.3 | -4.2 | -2.8 | x | -1.4 | x | x
Cc1cc(C)nc(Nc2cccc(C(F)(F)F)c2)n1 | -3.8 | 0.3 | -11.6 | x | 1.1 | 5.6 | x
COc1ccc(N2C(=S)NC3CS(=O)(=O)CC32)cc1 (stereo unspecified) | 5.0 | -22.0 | -12.2 | x | -3.0 | 3.5 | x
C=CCOc1cccc(CNc2cccc(C(=O)O)c2)c1 | -23.6 | -5.0 | -76.6 | x | 1.9 | -6.6 | x
CCCc1ccc(C(O)c2ncc(-c3ccc(OC)cc3)[nH]2)cc1 (stereo unspecified) | x | x | x | x | x | -16.0 | x
CC(=O)n1cc(N(C(=O)CCl)c2ccc(C)cc2)c2ccccc21 | 8.0 | 75.7* | 88.8* | x | 6.5 | 64.8* | -1.4
O=C(Nc1ccccc1)C1Cc2ccccc2CN1C(=O)c1ccco1 (stereo unspecified) | -226.0 | -150.0 | -114.0 | -116.9 | -7.0 | 1.3 | -105.9
Fc1cccc(-c2cc3nc4c(c(N5CCN(c6cnccn6)CC5)n3n2)CCCC4)c1 | x | x | x | -19.9 | x | x | x
CSCCC(=O)N1CCC(n2nccc2NC(=O)c2ccc3c(c2)OCO3)CC1 | -96.8 | -86.3 | -84.1 | x | 13.4 | 3.5 | x
Cc1ccc(O)c(NC(=O)C2CC(c3cccc(Br)c3)=NO2)c1 (stereo unspecified) | 7.6 | 63.0* | 0.2 | x | x | x | 25.0
CC(C)(C)c1ccc(C2CC2C(=O)N/N=C\c2cc3ccccc3nc2Cl)cc1 (stereo unspecified) | -54.9 | 1.5 | 29.0 | -0.4 | x | 4.0 | x
O=C(NCc1ccccc1)c1cnc(Cc2c[nH]c3ccccc23)c(I)c1 | x | x | x | x | x | 48.0 | x
CCOc1ccc(-c2nc(C#N)c(NCc3ccc4c(c3)OCO4)o2)cc1 | -2.9 | 4.8 | -27.8 | 8.6 | 2.9 | 0.9 | x
SMILES | 697 NFkB inh | Jurkat NFkB inh | aSyn 5UTR inh | APP transl inh | Lipid droplet | H9c2 TAG inh | Jurkat NFkB conf
CCc1ccccc1NC(=O)CSc1nc2n[nH]c(C)c2c(=N)n1-c1cccc(OC)c1 | 19.8 | 4.1 | 17.4 | 8.2 | -8.7 | x | x
Cc1[nH]n(-c2ccccc2)c(=O)c1N=Nc1cccc([N+](=O)[O-])c1 | -9.0 | 0.8 | -70.8 | x | x | 34.7 | x
O=C(CSCc1cccc(Br)c1)N=Nc1c(O)[nH]c2ccccc12 | 5.2 | -10.6 | -4.9 | 8.2 | x | 0.6 | x
O=C(c1ccc(F)cc1)C(CN1CCOCC1)c1ccccc1 (stereo unspecified) | -136.5 | 52.5* | -8.6 | 94.8* | x | x | 12.2
CCN(CC)S(=O)(=O)c1ccc(N/N=C/c2cc(OC)ccc2O)nc1 | -56.8 | 51.7* | 86.8* | 74.0* | x | x | -3.4
Cc1ccc(NC(=S)NNC(=S)Nc2ccc(C)cc2C)cc1 | -6.9 | 65.8* | 112.8* | 92.5* | u | 5.6 | -18.2
CCOC(=O)c1cccc(NC(=O)c2ccc3c(c2)OCO3)c1 | -42.3 | -37.1 | -125.8 | x | -4.8 | -10.7 | x
CCCOc1ccccc1C1CC(=O)NC2=C1C(=O)CCC2 (stereo unspecified) | -53.5 | 59.1* | 32.1 | 21.4 | x | 32.3 | 25.1
Cc1ccc2c(c1)N(CC(=O)Nc1ncccc1C)C(=O)C(C(C)C)O2 (stereo unspecified) | 2.7 | -10.9 | 10.0 | x | -22.7 | x | x
c1ccc(CN2CCC(Nc3ncnc4sccc34)CC2)cc1 | -10.8 | 57.6* | -9.7 | -0.1 | 4.7 | -6.4 | 34.9
CCN(CC)CCCNc1ccc(-c2nnc(-c3ccc(OCC(C)C)cc3)o2)cn1 | -45.5 | 60.4* | 120.7* | x | -49.4 | x | 26.3
N#CCC(CNc1ncc(C(F)(F)F)cc1Cl)OC(=O)c1cccc(C(F)(F)F)c1 (stereo unspecified) | 4.9 | 60.3* | -28.4 | 0.7 | -2.4 | x | 8.6
C=C[C@H]1[C@H](OC2OC(CO)C(O)C(O)C2O)OC=C(C(=O)OC)[C@H]1C[C@H]1CC(=O)C[C@H](CC(=O)CCc2ccc(O)cc2)O1 (stereo partly specified) | 5.2 | 2.0 | 6.1 | x | x | x | x
O=C1CCc2cc(NS(=O)(=O)c3ccc(Cl)cc3)cc3c2N1CC3 | -19.2 | -7.4 | 5.2 | x | x | -8.2 | x
O=C(CSc1ccc(C(F)(F)F)cn1)Nc1ccccc1 | 8.2 | -6.2 | x | x | 7.4 | -2.0 | x
Cc1ccccc1C(=O)Nc1ccc(-c2nc3ccc(C(=O)c4ccccc4)cc3[nH]2)cc1 | -27.3 | 2.2 | 34.9 | -23.6 | x | -1.0 | x
Cc1nc2ccccc2c(=O)n1/N=C/c1c(O)ccc2ccccc12 | 20.1 | 0.1 | 49.8 | 35.7 | -12.6 | -10.8 | x
CCOC(=O)c1[nH]c(C)c(/C(O)=C2\C(=O)C(=O)N(CCCN3CCOCC3)C2c2cccs2)c1C (stereo unspecified) | -25.1 | 54.8* | -34.3 | x | -5.8 | 4.7 | 11.9
CN1C(C(=O)NCCc2cccs2)CC2Cn3c(nc4cc5ccccc5cc43)C21 (stereo unspecified) | -23.0 | -6.7 | -1.7 | x | -0.1 | 14.9 | x
C/C(=N\Nc1nc(C(C)(C)C)cs1)c1ccccc1 | -225.3 | -160.8 | -159.8 | x | -0.2 | x | -126.5
C#CCOCCOCCOCCNc1nc(N2CCN(C(=O)[C@H](CCCCN)n3cc(CCCC)nn3)CC2)nc(N2CCN(C(=O)[C@H](CCCCN)n3cc(CCC(=O)O)nn3)CC2)n1 | 7.1 | 14.5 | x | x | x | 0.6 | x
O=C1CCCCCN1C(=O)c1ccccc1 | x | x | x | x | x | -5.1 | x
Cc1onc(-c2ccccc2)c1C(=O)N1CCC(C)(C(=O)O)C1 (stereo unspecified) | x | x | x | x | x | 5.8 | x
Oc1ccc2ccccc2c1/C=N/Nc1nnc(-c2ncc[nH]2)c2ccccc12 | -7.4 | 71.1* | 101.7* | -6.1 | -44.3 | -15.1 | 76.9*
CCc1cccc2c(C(=O)CN3C(=O)NC4(CCCCCC4)C3=O)c[nH]c12 | -15.4 | 93.9* | x | x | x | 44.8 | 15.8
